Source: the RNAGym collection of RNA variant scans (doi:10.1126/science.aae0568)
Variants at the floor of the assay were thinned out.

B1: tRNA (parent)
chain: GUUCCGUUGGCGUAAUGGUAACGCGUCUCCCUCCUAAGGAGAAGACUGCGGGUUCGAGUCCCGUACGGAACG

Variants of: B1
Assay: yeast fitness relative to wild type (ratio to wild type); higher = fitter; tRNA-Arg(CCU), competitive growth, 37 C, YPD
How it was run: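 Genotype frequency changes were the basis for Darwinian fitness relative to wild type. The frequencies came from 100-nucleotide paired-end sequencing of gene amplicons from the start population and each end population of pooled yeast strains with tRNA-Arg(CCU) gene variants at the native locus. Competition ran in YPD at 37°C for 24 hours in six replicates, genotypes needed ≥ 100 starting reads, and estimates < 0.5 were set to 0.5.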
Variant GUUCCGUUGGCGUAAUGGUAACGCGUCACCCUCCUAAGGAGAAGACUGCGGGUUCGUGUCCCGUACGGAACG has a yeast fitness of 0.598. GUUCCGUUGGCGUAAUGGUAACGCGUUUCCCUCCUAAGGAGAAGACUGCGGGUUCGAGUCCCGCACGGAACG gave a yeast fitness of 0.969. Work on GUUCCGUUGGCGUAAUGGUAACGCGUUUCCCUCCUAAGGAGAAGACUGCGGGUUCGAGUCCCGUACAGUACG yielded a yeast fitness of 0.692. GUUCCGUUGGCGUAAUGGUAACGCGUUUCCCUCCUAAGGAGAAGACUGCGGGCUCGAGUCCCGUACGGAACG gave a yeast fitness of 0.617. GUUCCGUUGGCGUAAUGGUAACGCGUUUCCCACCUAAGGAGAAGACUGCGGAUUCGAGUCCCGUAUCGAACG showed a yeast fitness of no more than 0.5. In the case of GUUCCGUUGGCGUAAUGGUAACGCGUCAACCUCCUAGGGAGAAGACUGCGGGUUCGAGUCCCGUACGGAACG, the yeast fitness is reported as no more than 0.5. GUUCCGUUGGCGUAAUGGUAACGCGUUUCCCUCCUAAGGAGAAGACUGCGGAAUCGAGUCCUGUACGGAACG gave a yeast fitness of no more than 0.5. Work on GUUCCGUUGGCGUAAUGGUAACGCGUCACCCUCCUAAGGAGGAGACUGCGGGUUCGAGUCCCGUAUCGAACG yielded a yeast fitness of no more than 0.5. For GUUCCGUUGGCGUAAUGGUAACGCGUUUCCCUCCUAAGGAGAAGACUGCGGGUUCGAGUCCCAUACGGAACG, the yeast fitness was 0.867. GUUCCGUUGGCGUAAUGGUAACGCGUCACCCUCCUACGGAGAAGACUGCGGGUUCGAGUCGCGUACGGAACG gave a yeast fitness of no more than 0.5. Variant GUUCCGUUGGCGUAAUGGUAACGCGUCACCCUCCUACGGAGAAGACUGCGGGUUCGAGUCCCGUACGGAACG has a yeast fitness of 0.657. GUUCCGUUGGCGUAAUGGUAACGCGUCACCCUCCUAGGGAGAAGACUGCGGGUUCGAGUCCCGUACGGAACG gave a yeast fitness of 0.658. Variant GUUCCGUUGGCGUAAUGGUAACGCGUUGGCCUCCUAAGGAGAAGACUGCGGGUUCGAGUCCCGUACGGAACG has a yeast fitness of no more than 0.5. With GUUCCGUUGGCGUAAUGGUAACGCGUUUCCCUCCUAAGGAGAAGACUGCGCGUUAGAGUCCCGUACGGAACG the yeast fitness was no more than 0.5. Variant GUUCCGUUGGCGUAAUGGUAACGCGUCACCCUCCUAAGGAGAAGGCUGCGGGUUCGAGUCCCGUACGGAACG has a yeast fitness of 0.762. In the case of GUUCCGUUGGCGUAAUGGUAACGCGUCACCCUCCUAAGGGGAAGACUGCGGGUUCGAGUCCCGUUUGGAACG, the yeast fitness is reported as no more than 0.5. GUUCCGUUGGCGUAAUGGUAACGCGUUGCCCUCCUAAGGAGUAGACUGCGGGUUCGAGUCCCGUACGGAACG showed a yeast fitness of 0.535. With GUUCCGUUGGCGUAAUGGUAACGCGUUCCCCUCCUAAGGAGAAGACUGCGGGUUCGAGUCCUGUACGGAACG the yeast fitness was 0.625. With GUUCCGUUGGCGUAAUGGUAACGCGUUUCCCUCCUAAGGAGAAAACUGCGGAUUCGCGUCCCGUACGGAACG the yeast fitness was 0.538. Work on GUUCCGUUGGCGUAAUGGUAACGCGUUGCCCUCCUAAGGCGAAGACUGCGGGUUGGAGUCCCGUACGGACCG yielded a yeast fitness of no more than 0.5. GUUCCGUUGGCGUAAUGGUAACGCGUUUCCCUCCUAAGGAGAAGACUGCGGGUUCGAAUCCCGUACGGAGCG showed a yeast fitness of 0.753. GUUCCGUUGGCGUAAUGGUAACGCGUUUCCCUCCUAAGGAAAAGACCGCGGGUUCGAGUCCCGUACGGAACG gave a yeast fitness of 1.08. GUUCCGUUGGCGUAAUGGUAACGCGUUUCCCUCCGAAGGAGUAGACUGCGGGUUCGAGUCCCGUACGGAACG gave a yeast fitness of no more than 0.5. In the case of GUUCCGUUGGCGUAAUGGUAACGCGUCACCCUCCUAAGGAGGAGACUGCGGGUUCGAGUCCCGAACGGAACG, the yeast fitness is reported as no more than 0.5. For GUUCCGUUGGCGUAAUGGUAACGCGUUUCCCUCCUAAGGAGAAGACUGCAGGUUCGAGUCCCGUACGGAACG, the yeast fitness was 0.991. GUUCCGUUGGCGUAAUGGUAACGCGUCACCCUCCUACGGAGAAGACUGCGGGUUCGAGUCGCGUACGUAACG showed a yeast fitness of no more than 0.5. With GUUCCGUUGGCGUAAUGGUAACGCGUUUCCCUCCUAAGGAGAAGACUGCGGGUUCGAGUCCCGUACUGAACG the yeast fitness was 0.854. For GUUCCGUUGGCGUAAUGGUAACGCGUUUCCCUCCUAAGGAGAAGACUGCGGGUUCGAGUCCCGUACCGAACG, the yeast fitness was 0.771. Variant GUUCCGUUGGCGUAAUGGUAACGCGUCAACCUCCUAAGGAGAAGACUGCGGGUUCGAGUCCCGUACGGAACG has a yeast fitness of 0.598. GUUCCGUUGGCGUAAUGGUAACGCGUCACCCUCCUCAGGAGAAGACUGCGGGUUCGAGUCCCGUACGGAACG showed a yeast fitness of 0.511. Variant GUUCCGUUGGCGUAAUGGUAACGCGUCACCCUCCUAAGGAGGAGACUGCGGGUUCGAGUUCCGUACGGAACG has a yeast fitness of no more than 0.5. GUUCCGUUGGCGUAAUGGUAACGCGUUUCCCUCCUAAGGAGAAGACGGCAGGUUCGAGUCCCGUACGGAACG showed a yeast fitness of no more than 0.5. For GUUCCGUUGGCGUAAUGGUAACGCGUCACCCUCCUAAGGAGAAGCAUGCGGGUUCGAGUCCCGUACGGAACG, the yeast fitness was no more than 0.5. GUUCCGUUGGCGUAAUGGUAACGCGUUUCCCUCCUAAGGAGAAGACUGCGGGAUCGAGUCCCGUACAGAACG gave a yeast fitness of no more than 0.5. GUUCCGUUGGCGUAAUGGUAACGCGUUUCCCUCCUAAGGAGAAGACUGCGGGUCCGAGUCCCGUACGGAACG gave a yeast fitness of 0.93. GUUCCGUUGGCGUAAUGGUAACGCGUUUCCCUCCUAAGGAGAAGACUGCGGGUGCGAGUCCCGUACGGAACG gave a yeast fitness of 0.581. With GUUCCGUUGGCGUAAUGGUAACGCGUUUCCCUCCUAAGGAGAAGACUGCGGGUUCCAGUCCCGUACGGAACG the yeast fitness was 0.595.
